The inhibition is the drop in the measured response relative to a control, in per cent. As usually defined, the IC50 is the concentration needed to halve the response being measured.

Data on 21 molecules can be found in ChEMBL document CHEMBL1151166, “Structures of new sesquiterpenes and hepatoprotective constituents from the Egyptian herbal medicine Cyperus longus” (J Nat Prod, 2004).

For test [1], the system named is Hepatocyte. As to the kind of experiment: Hepatoprotective activity in ddY mouse hepatocytes assessed as inhibition of D-galactosamine-induced cytotoxicity at 3 uM after 44 hrs by MTT assay relative to control. It is filed as functional. Put shortly: (§1)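 Cells then exposed to D-GalN (2 mM) plus test sample for 44 h. MTT was added for 4 h. Formazan was dissolved in acidic 2-propanol and read at 562 nm (reference 660 nm). Inhibition (%) = (sample − control)/(normal − control) × 100. Values are means ± SEM.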
(Tetrazolium assays rely on reduction of a dye to a coloured formazan, in cell work by metabolically active cells.)

For test [2], the system named is Hepatocyte. Put plainly: Hepatoprotective activity in ddY mouse hepatocytes assessed as inhibition of D-galactosamine-induced cytotoxicity at 10 uM after 44 hrs by MTT assay relative to control. Type of test: functional. In outline: as §1
Test [3] deals with Hepatocyte. As to the kind of experiment: Hepatoprotective activity in ddY mouse hepatocytes assessed as inhibition of D-galactosamine-induced cytotoxicity at 30 uM after 44 hrs by MTT assay relative to control. It is filed as functional. In outline: as §1
Test [4] concerns Hepatocyte. Put plainly: Hepatoprotective activity in ddY mouse hepatocytes assessed as inhibition of D-galactosamine-induced cytotoxicity at 100 uM after 44 hrs by MTT assay relative to control. It is filed as functional. Put shortly: as §1
The subject of test [5] is Hepatocyte. As to the kind of experiment: Hepatoprotective activity in ddY mouse hepatocytes assessed as inhibition of D-galactosamine-induced cytotoxicity after 44 hrs by MTT assay relative to control. Type of test: functional, cell-based. Put shortly:
as §1

Take `CC(C)(O)[C@@H]1CC=C(CO)CC1`: the inhibition at 3 µM in test [1] was -1.5%. In addition, the inhibition at 10 µM in test [2] worked out at 1.7%. In addition, in test [3], the inhibition at 30 µM was 16.7%. Moreover, the inhibition at 100 µM in test [4] amounted to 53.3%. In test [5], the 50% inhibitory concentration (IC50) worked out at 90 µM.

For `C/C1=C\CC(C)(C)[C@@H](O)[C@H]2C[C@@]2(C)[C@@H](O)CC1`, the inhibition at 3 µM in test [1] came to 5.9%. Also, in test [2], the inhibition at 10 µM stood at 16.6%. In test [3], the inhibition at 30 µM stood at 37.3%. Also, the inhibition at 100 µM in test [4] was found to be 54.8%. In test [5], the IC50 was determined as 70 µM.

For the molecule `CC1=C[C@H]2[C@H](C(C)C)CC[C@](C)(O)[C@H]2C[C@H]1O`, in test [1], the inhibition at 3 µM is -2.3%. Also, in test [2], the inhibition at 10 µM came to 3.7%. In test [3], the inhibition at 30 µM was 9.3%. For the same molecule, the inhibition at 100 µM in test [4] is 15.2%.

For the molecule `CC1(C)C[C@@H]2O[C@@]2(C)CC[C@H]2O[C@]2(C)C[C@@H]2O[C@H]21`, in test [1], the inhibition at 3 µM was found to be 6.9%. Besides, the inhibition at 10 µM in test [2] amounted to 9.7%. In addition, in test [3], the inhibition at 30 µM is 25.7%. Further, the inhibition at 100 µM in test [4] was found to be 51.1%. In test [5], the IC50 was 95 µM.

With `CC1(C)CC2[C@H]1CC[C@@]1(C)O[C@]2(CO)CC[C@H]1O` (stereo partly specified), the inhibition at 3 µM in test [1] came out at 5.7%. Besides, the inhibition at 10 µM in test [2] was 10.4%. For the same molecule, the inhibition at 30 µM in test [3] was found to be 19.9%. Further, the inhibition at 100 µM in test [4] was found to be 45.9%.

Turning to `C=C(C)[C@@H]1CC[C@@H](C)[C@@]2(O)CC(=O)C(C)=C2C1`, in test [1], the inhibition at 3 µM is -4.5%. Further, in test [2], the inhibition at 10 µM was -1.1%. The inhibition at 30 µM in test [3] came to 13.5%. Also, in test [4], the inhibition at 100 µM worked out at 58%. In test [5], the IC50 was determined as 83 µM.

With `CC1(C)C[C@@H]2[C@@H]1CC[C@@]1(C)C[C@]2(O)CC[C@@H]1O`, the inhibition at 3 µM in test [1] turned out to be 6.3%. For the same molecule, the inhibition at 10 µM in test [2] was found to be 16.8%. For the same molecule, the inhibition at 30 µM in test [3] is 26.7%. In test [4], the inhibition at 100 µM was 51.7%. In addition, the IC50 in test [5] was determined as 100 µM.

`C=C1C/C=C/C(C)(C)C[C@@H](O)/C(C)=C\C[C@@H]1O`: the inhibition at 3 µM in test [1] was 11.6%. The inhibition at 10 µM in test [2] came out at 25.6%. Further, in test [3], the inhibition at 30 µM was 47.5%. For the same molecule, the inhibition at 100 µM in test [4] was 80.8%. The IC50 in test [5] is 27 µM.

Regarding `CC1(C)CC2[C@H]1CC[C@@]1(C)OC[C@]2(O)CC[C@@H]1O` (stereo partly specified), the inhibition at 3 µM in test [1] was 12.5%. For the same molecule, the inhibition at 10 µM in test [2] is 14.3%. Also, the inhibition at 30 µM in test [3] was 24.8%. Moreover, the inhibition at 100 µM in test [4] was determined as 36.4%.

Turning to `CC1(C)C[C@H](O)[C@]23CC[C@@H](O)[C@@](C)(CC[C@@H]12)C3` [CLOVANEDIOL], in test [1], the inhibition at 3 µM amounted to 3.6%. Moreover, the inhibition at 10 µM in test [2] was 13.6%. Besides, the inhibition at 30 µM in test [3] stood at 32.3%. In test [4], the inhibition at 100 µM was 40.2%.

On to `C=C(C)[C@@H]1CC[C@](C)(O)C2=C(C1)[C@](C)(O)CC2=O` [CYPERUSOL A1], for which, in test [1], the inhibition at 3 µM amounted to 2.2%. Also, the inhibition at 10 µM in test [2] turned out to be 5.6%. The inhibition at 30 µM in test [3] is 9.5%. The inhibition at 100 µM in test [4] is 16.5%.

For the molecule `C=C(C)C(CC[C@H](C)O)CC1=C(C)CCC1=O` (stereo partly specified) [CYPERUSOL B1], the inhibition at 3 µM in test [1] worked out at 3%. In test [2], the inhibition at 10 µM came out at 20.4%. For the same molecule, in test [3], the inhibition at 30 µM was 22.7%. Further, the inhibition at 100 µM in test [4] was 34.7%.

Turning to `C=C(C)C(CC[C@@H](C)O)CC1=C(C)CCC1=O` (stereo partly specified) [CYPERUSOL B2], in test [1], the inhibition at 3 µM was found to be 4.4%. In addition, in test [2], the inhibition at 10 µM came out at 6.5%. Also, the inhibition at 30 µM in test [3] was -1.4%. Moreover, the inhibition at 100 µM in test [4] came to 19.9%.

With `C=C(C)[C@@H]1CC[C@@]2(C)[C@H](O)CC[C@@](C)(O)[C@@H]2C1` [CYPERUSOL C], the inhibition at 3 µM in test [1] was 6.3%. Moreover, in test [2], the inhibition at 10 µM turned out to be 8.1%. The inhibition at 30 µM in test [3] is 28.4%. The inhibition at 100 µM in test [4] was determined as 29.9%.

`C=C(C)[C@@H]1CC[C@@H](C)[C@]2(O)CC[C@](C)(O)C(=O)[C@@H]12` [CYPERUSOL D]: in test [1], the inhibition at 3 µM was -3.6%. Moreover, the inhibition at 10 µM in test [2] turned out to be 2.6%. The inhibition at 30 µM in test [3] is 31.9%. Moreover, the inhibition at 100 µM in test [4] is 46.1%.

For the molecule `C=C(C)[C@@H]1CC[C@](C)(O)[C@H]2CC[C@](C)(O)[C@H]2C1` [GUAIDIOL], the inhibition at 3 µM in test [1] was determined as 2.6%. The inhibition at 10 µM in test [2] came to 10.4%. In addition, the inhibition at 30 µM in test [3] worked out at 20.3%. For the same molecule, the inhibition at 100 µM in test [4] is 35.4%.

On to `C=C(C)[C@@H]1CC[C@]2(C)C(=C(C)C(=O)C[C@H]2O)C1` [LIGUCYPERONOL], for which the inhibition at 3 µM in test [1] came to 5.5%. In addition, the inhibition at 10 µM in test [2] was 13.9%. Also, the inhibition at 30 µM in test [3] turned out to be 12.6%. Besides, in test [4], the inhibition at 100 µM was 46.7%.

As to `C=C(C)C(CCC(C)=O)CC1=C(C)CCC1=O` (stereo unspecified) [MANDASSIDIONE], the inhibition at 3 µM in test [1] is -0.1%. Further, in test [2], the inhibition at 10 µM was 7.7%. Also, in test [3], the inhibition at 30 µM came to 14.7%. For the same molecule, the inhibition at 100 µM in test [4] amounted to 21.6%.

Take `COc1cc(C2Oc3cc([C@H]4Oc5cc(O)cc(O)c5C(=O)[C@@H]4O)ccc3OC2CO)ccc1O` (stereo partly specified) [SILIBININ]: the inhibition at 3 µM in test [1] stood at 4.8%. In addition, in test [2], the inhibition at 10 µM amounted to 7.7%. In addition, the inhibition at 30 µM in test [3] was found to be 45.2%. Also, in test [4], the inhibition at 100 µM turned out to be 77%. In addition, the IC50 in test [5] stood at 41 µM.

Regarding `CC1=CCC(C(C)(C)O)CC1O` (stereo unspecified) [SOBREROL], the inhibition at 3 µM in test [1] is 5.5%. In test [2], the inhibition at 10 µM came to 8.9%. Also, the inhibition at 30 µM in test [3] was 15.9%. The inhibition at 100 µM in test [4] turned out to be 23.7%.

In the case of `CC1(C)C[C@H]2[C@H]1[C@H]1C[C@@]1(C)[C@H](O)CC[C@]2(C)O` [TRICYCLOHUMULADIOL], the inhibition at 3 µM in test [1] was 10.9%. For the same molecule, the inhibition at 10 µM in test [2] is 16.1%. Besides, the inhibition at 30 µM in test [3] was 22.1%. Besides, in test [4], the inhibition at 100 µM came to 37.7%.
